Source: PubChem BioAssay
PKA-R2B act: PKA-R2B complex activation; P22694+P31323; PKA-R2B holoenzyme dissociation, Cy5-IP20 fluorescence polarization; R2B truncated from residue 108, S112A mutant; 0% DMSO only, 100% 113 µM cGMP; activation, % at 11.4 µM; 340,000 compounds, 0.079% hits; AID 504700;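 active = activation above a cutoff set at the mean over all compounds plus 3 SD, cut at about 18% in these data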;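 note: higher means more holoenzyme dissociation and a rise in polarization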
APJ agonist: agonists of human APJ apelin receptor; activation, % at 20 µM; AID 2520; P35414; 330,000 compounds, 0.11% hits; CHO-K1 APJ PathHunter beta-arrestin, luminescence; 0% DMSO wells, 100% apelin;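 active = activation more than six SD over the plate average, tested at 20 µM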;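 note: 0% = DMSO alone and 100% = apelin-13 at 10 nM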
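Material: CHO-K1 APJ beta-arrestin complementation cell line; Input: cell density 1000 per well; Incubation: compound stimulation 90 min at 25 °C, detection 60 min; Signal: luminescence from split beta-galactosidase complementation, Galacton Star/Emerald II substrate; Controls: DMSO-only wells as negative, 10 nM Apelin-13 as positive control.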
APJ antagonist: APJ receptor antagonism | CHO-K1 APJ beta-arrestin complementation, luminescence | P35414 | 330,000 compounds, 0.32% hits | inhibition, % at 20 µM;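 active = inhibition above about 40% at 20 µM, limit read from the data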;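 note: cells challenged with 10 nM apelin-13 agonist together with compound; plate controls were apelin-13 plus DMSO wells for no effect and DMSO wells lacking apelin-13 for full effect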
CCR6 antag: CCR6 (human) receptor antagonism; P51684; CHO-K1 CCR6 PathHunter beta-arrestin, luminescence, CCL20-stimulated; inhibition, % at 20 µM; 340,000 compounds, 0.49% hits;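 active = compounds whose inhibition of the agonist-driven luminescence signal at 20 µM reaches about 50%, limit read from the data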;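 note: cells stimulated with CCL20 at 14 nM final; plate controls were DMSO with CCL20 for no effect and DMSO without agonist for full effect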
PKA-R1A activ: activators of PKA-R1A complex; 340,000 compounds, 0.083% hits; P00514+P68181; PKA-R1A dissociation, Cy5-IP20 fluorescence polarization; scaled: DMSO 0%, 113 µM cGMP 100%; AID 504707; activation, % at 11.4 µM;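 active = percent activation above the mean of all tested compounds plus 3 SD, cut at about 19% in these data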;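 note: higher means more PKAc released from R1A so a rise in polarization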
CXCR6 inh: blocks human CXCR6 beta-arrestin recruitment. CHO-K1 PathHunter CXCR6 beta-arrestin, luminescence. AID 602244. 360,000 compounds, 0.36% hits. O00574. inhibition, % at 20 µM; in the data active = inhibition above about 34%, passing the limit was not always enough;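 note: antagonist mode with CXCL16 agonist at 10 nM final; 0% = 10 nM CXCL16 with DMSO and 100% = unstimulated wells without agonist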
Target sequence (O00574 whole entry, looked up): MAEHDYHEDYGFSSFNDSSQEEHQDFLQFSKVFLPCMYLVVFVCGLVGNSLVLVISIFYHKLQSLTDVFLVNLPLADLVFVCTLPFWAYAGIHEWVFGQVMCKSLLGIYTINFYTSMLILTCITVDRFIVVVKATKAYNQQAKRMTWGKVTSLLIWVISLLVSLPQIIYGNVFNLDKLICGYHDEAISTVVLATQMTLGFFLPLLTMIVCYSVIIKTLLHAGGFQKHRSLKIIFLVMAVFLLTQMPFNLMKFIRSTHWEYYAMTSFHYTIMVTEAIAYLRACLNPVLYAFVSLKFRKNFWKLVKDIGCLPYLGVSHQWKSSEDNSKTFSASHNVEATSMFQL
APJ antag conf: APJ receptor antagonism confirmation. shares compounds with APJ antagonist. APJ beta-arrestin recruitment, luminescence, antagonist mode. inhibition, % at 20 µM. 950 compounds, 66% hits. AID 2766; in the data active = inhibition above about 50%
* = called active by the depositor; . = no result shown. Compounds with a hit are over-represented: about 0.88% of the library has one in this group of screens.

SMILES	PKA-R2B act	APJ agonist	APJ antagonist	CCR6 antag	PKA-R1A activ	CXCR6 inh	APJ antag conf
COc1cc(NS(=O)(=O)c2ccc(N/C=C(\C#N)c3nc4cc(Cl)ccc4o3)cc2)nc(OC)n1	5.3	1.4	40.9*	24.1	-2.2	12.6	-2.0
COc1ccc(NC(=O)Nc2cccc3c2O[C@@H](CN(C)CC2CCCCC2)[C@@H](C)CN([C@H](C)CO)C3=O)cc1	-3.0	-4.2	61.9*	-0.9	1.7	0.9	62.3*
CCc1ccc(NC(=O)c2ccc(C3SCC(=O)N3CCc3ccccc3)cc2)cc1 (stereo not given)	-3.4	2.0	62.3*	4.9	2.2	-5.8	-9.3
CCOC(=O)c1nccnc1C(=O)Nc1ccc(C(F)(F)F)cc1	-16.6	3.2	19.2	3.6	-1.5	-0.3	.
COc1cccc(/C=C/c2ccc3cccc(O)c3n2)c1OC	-9.0	-7.5	53.9*	50.3*	2.0	36.7	79.2*
CC(C)CNS(=O)(=O)c1ccc(S(=O)(=O)N2CCN(CCC#N)CC2)cc1	-11.9	-3.2	-44.1	19.1	-6.3	5.3	.
CC(=O)Oc1ccc(/C=C2/SC(=S)N(Cc3ccccc3)C2=O)cc1	6.6	-6.6	46.8*	50.2*	4.6	27.9	71.7*
COc1ccc(Br)c(C(=O)OCC(=O)N2CCC(Cc3ccccc3)CC2)c1	-2.9	0.3	-10.9	13.2	-0.2	-2.9	.
Cc1nn(CC(=O)NCCCc2ccccc2)c(=O)c2cc3occc3n12	-5.9	-0.7	41.2*	7.9	-9.6	4.1	-2.3
COc1ccccc1CNC(=O)COC(=O)c1cc(C)nc2ccccc12	-4.1	-2.9	0.7	8.7	-4.7	2.9	.
COc1cccc(/C=C/c2ccc3cccc(O)c3n2)c1	5.9	-10.6	45.3*	62.3*	-14.6	34.8	88.3*
CCN(C(=O)COC(=O)c1cccnc1SC)C1CCCCC1	8.6	-1.0	8.3	3.7	-6.0	-5.7	.
COc1ccc(S(=O)(=O)Cc2ccc(C(=O)NCc3ccccc3OC)o2)cc1	-4.6	3.1	44.6*	16.8	-3.8	1.8	3.7
CC(C)CN(C(=O)COC(=O)c1ccccn1)c1c(N)n(Cc2ccccc2)c(=O)[nH]c1=O	-8.6	6.8	15.7	7.0	5.6	1.4	.
O=[N+]([O-])c1ccc(N/N=C/c2c[nH]c3ccccc23)c(S(=O)(=O)Nc2ccc(Cl)cc2)c1	-8.5	-8.1	44.1*	45.8	-0.8	35.4	91.4*
COc1cccc(NC(=O)c2cc3c(=O)n4ccccc4nc3n(CC(C)C)c2=N)c1	-1.4	-0.9	41.3*	26.9	-2.7	5.1	16.8
COC(=O)c1ccccc1NC(=O)NCc1cccnc1	0.1	-3.7	15.0	6.4	-4.6	9.4	.
Cc1ccccc1-c1nnc(-c2ccc(Cl)cc2)o1	-4.2	-2.2	-5.3	7.0	-7.9	0.3	.
Cc1ccc(NC(=S)NNC(=O)c2ccc(N3CCOCC3)c([N+](=O)[O-])c2)cc1Cl	-4.8	-6.6	41.6*	30.6	7.0	34.6	63.2*
O=C(OC1CC2CC1[C@H]1CCCCN1C2=O)N1CCCCC1 (stereo not given in full)	.	.	.	.	.	-1.5	.
COc1cc(/C=C2/C(=O)N(c3ccc(C(=O)O)cc3)N=C2C)cc(OC)c1O	8.0	-7.7	58.8*	68.7*	-4.0	40.2*	94.5*
COC(=O)CCCCCCCC(=O)Nc1nnc(C(F)(F)F)s1	10.2	-0.6	14.4	-10.0	-1.2	4.4	.
NNc1nc(-c2ccccc2)cc(-c2ccccc2)n1	7.7	-11.4	96.6*	62.7*	-11.1	45.0*	121.7*
Cc1ccc(C2=NN3C(C(=O)c4ccccc4)Oc4ccccc4C3C2)cc1 (stereo not given)	9.9	3.1	45.6*	13.2	-5.4	20.4	45.6
